test system: not listed separately; assay: Drug extrusion in human CD4 positive cells assessed as change in mean fluorescence intensity at 5 x 10^-8 M preincubated for 20 mins followed by growth in photosensitizer-free media for 30 mins by flow cytometric analysis relative to control; format: cell-based; conditions: 0.5 h, 0.05 µM

**Q.** For C[N+]1=c2cc3c(cc2C(C)(C)CC1)=C(c1ccc(C(=S)N2CCCCC2)s1)c1cc2c4c(c1[Se]3)CCCN4CCC2.[Cl-], which Activity is on record?
**A.** 37.7%

test system: not listed separately; assay: Drug extrusion in human CD3 positive cells assessed as change in mean fluorescence intensity at 5 x 10^-8 M preincubated for 20 mins followed by growth in photosensitizer-free media for 30 mins by flow cytometric analysis relative to control; format: cell-based; conditions: 0.5 h, 0.05 µM

**Q.** Which Activity does the source give for C[N+]1=c2cc3c(cc2C(C)(C)CC1)=C(c1ccc(C(=S)N2CCCCC2)s1)c1cc2c4c(c1[Se]3)CCCN4CCC2.[Cl-] here?
**A.** 36.8%

test system: not listed separately; assay: Drug uptake in SEB-stimulated human CD25 negative cells assessed as mean fluorescence intensity at 5 x 10^-8 M preincubated for 20 mins followed by growth in photosensitizer-free media for 30 mins by flow cytometric analysis relative to control; conditions: 0.5 h, 0.05 µM

**Q.** For C[N+]1=c2cc3c(cc2C(C)(C)CC1)=C(c1ccc(C(=S)N2CCCCC2)s1)c1cc2c4c(c1[Se]3)CCCN4CCC2.[Cl-], which Flu intensity is on record?
**A.** 14100 a.u.

test system: ABCB1; assay: Passive permeability in dog MDCK2-MDR1 cells expressing ABCB1 at 5 uM after 30 mins in presence of compound 15 by LC-MS/MS analysis; format: ADME, cell-based, Canis lupus familiaris, MDCK-II; conditions: MDCK-MDR1, with compound 15 (concentration not stated), read-out: permeability
Method in brief: (§1)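 MDR1-transfected MDCKII cells (passage 16–42) were seeded at 50,000 cells cm^-2 on Transwell filters and used on day 6. Monolayers were rinsed in DPBS with 10^-2 M HEPES, pH 7.4, at 37 °C. They were preincubated 30 min in 4.3 mg/mL BSA/DPBSH with or without 5×10^-6 M P-gp inhibitor. 5 μM dye was added apically or basolaterally and samples taken after 1 h at 37 °C with nutation. Quantitation was by LC-MS/MS; P_passive is the mean of P_AB and P_BA under full inhibition. Mean ± SD.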

**Q.** For C[N+]1=c2cc3c(cc2C(C)(C)CC1)=C(c1ccc(C(=S)N2CCCCC2)s1)c1cc2c4c(c1[Se]3)CCCN4CCC2.[Cl-], which Papp at 0.5 h, 5 µM is on record?
**A.** < 0.1 ×10⁻⁶ cm/s

test system: HuT78; assay: Drug uptake in GFP expressing human HUT78 cells co-cultured with non-stimulated human PBMC cells assessed as change in mean fluorescence intensity at 7.5 x 10^-8 M after 20 mins followed by growth in photosensitizer-free media for 30 mins by flow cytometric analysis relative to control; format: cell-based; conditions: hut78, 0.5 h, 0.075 µM

**Q.** For C[N+]1=c2cc3c(cc2C(C)(C)CC1)=C(c1ccc(C(=S)N2CCCCC2)s1)c1cc2c4c(c1[Se]3)CCCN4CCC2.[Cl-], which Activity is on record?
**A.** 28.2%

test system: not listed separately; assay: Drug extrusion in SEB-stimulated human CD25 positive cells assessed as change in mean fluorescence intensity at 5 x 10^-8 M preincubated for 20 mins followed by growth in photosensitizer-free media for 30 mins by flow cytometric analysis relative to control; conditions: 0.5 h, 0.05 µM

**Q.** With C[N+]1=c2cc3c(cc2C(C)(C)CC1)=C(c1ccc(C(=S)N2CCCCC2)s1)c1cc2c4c(c1[Se]3)CCCN4CCC2.[Cl-] as the compound, how does the Activity read?
**A.** 22%

test system: not listed separately; assay: Drug extrusion in SEB-stimulated human CD25 negative cells assessed as mean fluorescence intensity at 5 x 10^-8 M preincubated for 20 mins followed by growth in photosensitizer-free media for 30 mins by flow cytometric analysis relative to control; conditions: 0.5 h, 0.05 µM

**Q.** For C[N+]1=c2cc3c(cc2C(C)(C)CC1)=C(c1ccc(C(=S)N2CCCCC2)s1)c1cc2c4c(c1[Se]3)CCCN4CCC2.[Cl-], which Flu intensity is on record?
**A.** 9500 a.u.

test system: not listed separately; assay: Drug extrusion in human CD8 positive cells assessed as change in mean fluorescence intensity at 5 x 10^-8 M preincubated for 20 mins followed by growth in photosensitizer-free media for 30 mins by flow cytometric analysis relative to control; format: cell-based; conditions: 0.5 h, 0.05 µM

**Q.** Which Activity does the source give for C[N+]1=c2cc3c(cc2C(C)(C)CC1)=C(c1ccc(C(=S)N2CCCCC2)s1)c1cc2c4c(c1[Se]3)CCCN4CCC2.[Cl-] here?
**A.** 51%

test system: not listed separately; assay: (§2) Phototoxicity human CD3 positive cells co-cultured with GFP expressing human HUT78 cells assessed as cell survival at 7.5 x 10^-8 M preincubated 20 mins in photosensitizer media followed by growth in photosensitizer-free media for 30 mins measured 18 hrs after exposure to 5 J/cm2 irradiation by FACS analysis; format: cell-based; conditions: read-out: Survival
Method in brief: (§3)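 Non-stimulated PBMCs from healthy donors (Ficoll-separated) were mixed 5:1 with GFP-transfected, sorted (>98%) HUT-78 cells. Cells took up 7.5×10^-8 M photosensitizer for 20 min, then spent 30 min in dye-free medium. They were exposed to 5 J cm^-2 light (600 nm LED) with rotation at 180 rpm. Survival was gated by FACS (GFP, CD3, CD4, CD8) 18 h later versus non-irradiated controls. Triplicate; mean ± SEM.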

**Q.** Which viability at 18 h, 0.075 µM does the source give for C[N+]1=c2cc3c(cc2C(C)(C)CC1)=C(c1ccc(C(=S)N2CCCCC2)s1)c1cc2c4c(c1[Se]3)CCCN4CCC2.[Cl-] here?
**A.** 0.4%

test system: HuT78; conditions: human, hut78, 0.5 h, 0.075 µM

**Q.** Which Flu intensity does the source give for C[N+]1=c2cc3c(cc2C(C)(C)CC1)=C(c1ccc(C(=S)N2CCCCC2)s1)c1cc2c4c(c1[Se]3)CCCN4CCC2.[Cl-] here?
**A.** 42000 a.u.

test system: not listed separately; assay: Drug extrusion in SEB-stimulated human CD25 positive cells assessed as mean fluorescence intensity at 5 x 10^-8 M preincubated for 20 mins followed by growth in photosensitizer-free media for 30 mins by flow cytometric analysis relative to control; conditions: 0.5 h, 0.05 µM

**Q.** Which Flu intensity does the source give for C[N+]1=c2cc3c(cc2C(C)(C)CC1)=C(c1ccc(C(=S)N2CCCCC2)s1)c1cc2c4c(c1[Se]3)CCCN4CCC2.[Cl-] here?
**A.** 33800 a.u.

test system: ABCB1; assay: Permeability from basolateral to apical side in dog MDCK2-MDR1 cells expressing ABCB1 at 5 uM after 30 mins in absence of compound 15 by LC-MS/MS analysis; format: ADME, cell-based, Canis lupus familiaris, MDCK-II; conditions: MDCK-MDR1, read-out: permeability; method in brief: as §1

**Q.** With C[N+]1=c2cc3c(cc2C(C)(C)CC1)=C(c1ccc(C(=S)N2CCCCC2)s1)c1cc2c4c(c1[Se]3)CCCN4CCC2.[Cl-] as the compound, how does the Papp B→A at 0.5 h, 5 µM read?
**A.** 0.88 ×10⁻⁶ cm/s

test system: ABCB1; assay: Permeability from apical to basolateral side in dog MDCK2-MDR1 cells expressing ABCB1 at 5 uM after 30 mins in absence of compound 15 by LC-MS/MS analysis; format: ADME, cell-based, Canis lupus familiaris, MDCK-II; conditions: MDCK-MDR1, read-out: permeability; method in brief: as §1

**Q.** Which Papp A→B at 0.5 h, 5 µM does the source give for C[N+]1=c2cc3c(cc2C(C)(C)CC1)=C(c1ccc(C(=S)N2CCCCC2)s1)c1cc2c4c(c1[Se]3)CCCN4CCC2.[Cl-] here?
**A.** 0.044 ×10⁻⁶ cm/s

test system: not listed separately; assay: Drug uptake in SEB-stimulated human CD25 positive cells assessed as mean fluorescence intensity at 5 x 10^-8 M preincubated for 20 mins followed by growth in photosensitizer-free media for 30 mins by flow cytometric analysis relative to control; conditions: 0.5 h, 0.05 µM

**Q.** Which Flu intensity does the source give for C[N+]1=c2cc3c(cc2C(C)(C)CC1)=C(c1ccc(C(=S)N2CCCCC2)s1)c1cc2c4c(c1[Se]3)CCCN4CCC2.[Cl-] here?
**A.** 43300 a.u.

test system: ABCB1; assay: Permeability from basolateral to apical side in dog MDCK2-MDR1 cells expressing ABCB1 at 5 uM after 30 mins in presence of compound 15 by LC-MS/MS analysis; format: ADME, cell-based, Canis lupus familiaris, MDCK-II; conditions: MDCK-MDR1, with compound 15 (concentration not stated), read-out: permeability; method in brief: as §1

**Q.** Which Papp B→A at 0.5 h, 5 µM does the source give for C[N+]1=c2cc3c(cc2C(C)(C)CC1)=C(c1ccc(C(=S)N2CCCCC2)s1)c1cc2c4c(c1[Se]3)CCCN4CCC2.[Cl-] here?
**A.** 0.032 ×10⁻⁶ cm/s

test system: not listed separately; assay: N-octanol/water partition coefficient, logP of the compound at 23 degC after 1 hr by HPLC based shake flask method; format: physicochemical; conditions: not given
Method in brief: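 Shake-flask method using 1-octanol: 3–5 min of mixing, then 1 h settling. Equilibration and measurement were at 23 °C, in triplicate.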

**Q.** For C[N+]1=c2cc3c(cc2C(C)(C)CC1)=C(c1ccc(C(=S)N2CCCCC2)s1)c1cc2c4c(c1[Se]3)CCCN4CCC2.[Cl-], which logP is on record?
**A.** 3.78

test system: ABCB1; assay: Permeability from apical to basolateral side in dog MDCK2-MDR1 cells expressing ABCB1 at 5 uM after 30 mins in presence of compound 15 by LC-MS/MS analysis; format: ADME, cell-based, Canis lupus familiaris, MDCK-II; conditions: MDCK-MDR1, with compound 15 (concentration not stated), read-out: permeability; method in brief: as §1

**Q.** With C[N+]1=c2cc3c(cc2C(C)(C)CC1)=C(c1ccc(C(=S)N2CCCCC2)s1)c1cc2c4c(c1[Se]3)CCCN4CCC2.[Cl-] as the compound, how does the Papp A→B at 0.5 h, 5 µM read?
**A.** 0.046 ×10⁻⁶ cm/s

test system: not listed separately; assay: Drug extrusion in SEB-stimulated human CD25 negative cells assessed as change in mean fluorescence intensity at 5 x 10^-8 M preincubated for 20 mins followed by growth in photosensitizer-free media for 30 mins by flow cytometric analysis relative to control; conditions: 0.5 h, 0.05 µM

**Q.** Which Activity does the source give for C[N+]1=c2cc3c(cc2C(C)(C)CC1)=C(c1ccc(C(=S)N2CCCCC2)s1)c1cc2c4c(c1[Se]3)CCCN4CCC2.[Cl-] here?
**A.** 32.9%

test system: HuT78; assay: as §2, with “in” for “human CD3 positive cells co-cultured with”, “HUT78 cells co-cultured with human PBMC” for “HUT78”; format: functional; conditions: HuT78, light or radiation study, read-out: Survival; method in brief: as §3

**Q.** For C[N+]1=c2cc3c(cc2C(C)(C)CC1)=C(c1ccc(C(=S)N2CCCCC2)s1)c1cc2c4c(c1[Se]3)CCCN4CCC2.[Cl-], which viability at 0.075 µM is on record?
**A.** 0.7%

test system: HuT78; conditions: human, hut78, 0.5 h, 0.075 µM; remark: another data set of the same source

**Q.** Which Flu intensity does the source give for C[N+]1=c2cc3c(cc2C(C)(C)CC1)=C(c1ccc(C(=S)N2CCCCC2)s1)c1cc2c4c(c1[Se]3)CCCN4CCC2.[Cl-] here?
**A.** 36000 a.u.

— ChEMBL document CHEMBL3826914, “Selective photodepletion of malignant T cells in extracorporeal photopheresis with selenorhodamine photosensitizers” (Bioorg Med Chem, 2016)
